Reference: ChEMBL document CHEMBL3870302, “Computer-aided identification, synthesis and evaluation of substituted thienopyrimidines as novel inhibitors of HCV replication” (Eur J Med Chem, 2016)

Legend:
Hepatitis C virus = assay: Antiviral activity against Hepatitis C virus genotype 1b infected in human HuH5.2 cells after 72 hrs by luciferase reporter gene assay; format: functional, cell-based, Hepacivirus hominis
How it was run: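 Huh 5-2 cells with genotype 1b I389luc-ubi-neo/NS3-3'/5.1 subgenomic replicon, seeded 6 500 cells/well in DMEM/10% FCS without Geneticin, overnight 37 °C. Compound (DMSO stock diluted in medium) in 1:5 four-step or 1:2 eight-step series, 72 h. Cells PBS-washed, lysed 5 min, luciferase luminescence read, converted to % untreated control; EC50 from dose-response curve, mean of ≥2 independent experiments.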

[1] = Cytotoxicity against human HuH5.2 cells assessed as reduction in metabolic activity after 72 hrs by MTS assay; format: toxicity, cell-based, Huh-5-2; conditions: HuH5.2 cells
How it was run: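 Run in parallel with the replicon assay: Huh 5-2 replicon cells, 6 500 cells/well, compound series for 72 h at 37 °C, 5% CO2. Medium then replaced with 5% MTS in phenol red-free medium for 1.5 h. Absorbance at 498 nm expressed as % untreated cells; CC50 from dose-response curve as 50% reduction in metabolic activity, mean of ≥2 experiments.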

[2] = Selectivity index, ratio of CC50 for human HuH5.2 cells to EC50 for hepatitis C virus genotype 1b infected in human HuH5.2 cells; format: toxicity, cell-based; conditions: HuH5.2 cells, read-out: Ratio CC50/EC50
How it was run: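 Ratio of CC50 (MTS metabolic read-out, 72 h) to EC50 (replicon luciferase read-out, 72 h), both measured in parallel on Huh 5-2 genotype 1b replicon cells.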

[3] = Inhibition of Hepatitis C virus genotype 1b (con1) full length C-terminal His-tagged NS3 helicase expressed in Escherichia coli Rosette(DE3) assessed as inhibition of 5'-Cy5/3'-IAbRQ-labeled DNA unwinding activity by molecular beacon assay; set-up: species or system Hepatitis C virus (isolate Con1)
How it was run: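 Molecular beacon unwinding assay: 25 mM MOPS pH 6.5, 1.25 mM MgCl2, 5% DMSO, 5 µg/ml BSA, 0.01% Tween20, 0.05 mM DTT, 5 nM fluorescent DNA substrate, 12.5 nM NS3h, 1 mM ATP.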

[4] = Hepatitis C virus, genotype 1b, Huh-5-2, 72 h

Compound	EC50 (Hepatitis C virus; [4]) [µM]	EC90 (Hepatitis C virus; [4]) [µM]	IC50 [3] [µM]	EC50 (Hepatitis C virus) [µM]	EC90 (Hepatitis C virus) [µM]	CC50 at 72 h [1] [µM]	selectivity ratio [2]
NNc1ncnc2sc3c(c12)CCCC3	23.1	47.4				247	10.7
COc1ccc(-c2c(C#N)c(SCC(N)=O)nc3c2CCCC3)cc1	130	> 142				> 142	> 1.1
O=C(CCN1C(=O)c2cccc3cccc(c23)C1=O)N1CCN(Cc2ccc3c(c2)OCO3)CC1	32					> 106	> 3.3
O=S(=O)(Nc1ccc(O)c(Sc2ncn[nH]2)c1)c1cccc2ccccc12	42.2					> 126	> 2.9
C/C(=N\Nc1ncnc2sc3c(c12)CCCC3)c1cccc(O)c1	403	> 443				> 443	> 1.1
O=C(NNc1ncnc2sc3c(c12)CCCC3)c1cccnc1	128	> 307				> 307	> 2.4
C/C(=N\Nc1ncnc2sc3c(c12)CCC3)c1cc(O)ccc1O	17.8	17.6				> 367	> 20.6
c1ccc2c(Nc3ncnc4sc5c(c34)CCCC5)cccc2c1	32.4	> 33.5	> 1000			281	8.7
C/C(=N\Nc1nc(C)nc2sc3c(c12)CCCC3)c1ccccc1O	115	> 94.6				> 284	> 2.5
O=C(NNc1ncnc2sc3c(c12)CCCC3)c1ccco1	199					230	1.2
C/C(=N\Nc1ncnc2sc3c(c12)CCCC3)c1ccccc1	33.6	> 310				53.4	1.6
COc1ccc(OC)c(/C(C)=N/Nc2ncnc3sc4c(c23)CCCC4)c1	53.6					98.5	1.8
CCOc1cc(C)c(S(=O)(=O)N2CCN(Cc3ccc4c(c3)OCO4)CC2)cc1C	34.5					> 116	> 3.4
O=C(NNc1ncnc2sc3c(c12)CCCC3)c1cccc(O)c1	210	> 220				> 294	> 1.4
C/C(=N\Nc1ncnc2sc3c(c12)CCCC3)c1cccnc1	79.4	> 103				> 309	> 3.9
COc1cccc(C2=Nn3c(CN4CCC(C)CC4)nnc3SC2)c1	130	> 139				> 139	> 1.1
O=C(/C=C(/C(=O)O)c1ccccc1)Nc1ccc(N2CCN(CCO)CC2)cc1	65					> 126	> 0.19
CCOc1cc(C2C(C(=O)OC)=C(C)NC3=C2C(=O)CC(c2ccc(OC)c(OC)c2)C3)ccc1O (stereo not given)	36					> 101	> 2.8
O=C(NNc1ncnc2sc3c(c12)CCCC3)c1ccc[nH]1	147					160	1.1
C/C(=N\Nc1ncnc2sc3c(c12)CCCC3)c1cc(O)ccc1O (stereo in doubt; form 2)				< 2.2	135	> 282	> 128

The remaining compounds from weak to strong by EC50 (Hepatitis C virus; [4]), led by results:

EC50 (Hepatitis C virus; [4]) [µM]	EC90 (Hepatitis C virus; [4]) [µM]	IC50 [3] [µM]	EC50 (Hepatitis C virus) [µM]	EC90 (Hepatitis C virus) [µM]	Compound	CC50 at 72 h [1] [µM]	selectivity ratio [2]
16.5		> 1000			O=C(NNc1ncnc2sc3c(c12)CCCC3)c1ccc2ccccc2n1	40.4	2.4
12.8					COC(=O)c1ccc(N2C(=O)CC(S/C(=N\c3ccccc3)NCc3ccc4c(c3)OCO4)C2=O)cc1 (stereo not given)	62.6	4.9
12	> 38.8				O=C(NNc1ncnc2sccc12)c1ccccc1O	> 349	> 27
9.41	55.1				C/C(=N\Nc1ncnc2sc3c(c12)CCCC3)c1cc(Cl)ccc1Cl	> 256	> 27.2
5.04	1.79				C/C(=N/Nc1ncnc2sccc12)c1cnccn1	9.01	1.8
2.75	9.4				O=C(NNc1ncnc2sccc12)c1cc(O)ccc1O	> 165	> 60
1.9					Cc1cc(O)cc(O)c1/C=N/NC(=O)COc1ccc2ccccc2c1	51.9	27.3
1.47	0.819	> 1000			O=C(NNc1ncnc2sc3c(c12)CCCC3)c1ccccn1	7.75	5.27
1.29	3.75	> 1000			O=C(NNc1ncnc2sc3c(c12)CCCC3)c1cnccn1	10.6	8.21
1.1	3.25	> 1000			C/C(=N\Nc1ncnc2sc3ccccc3c12)c1nc2ccccc2[nH]1	19.1	17.4
1.1					CCc1ccc(S(=O)(=O)Nc2cc3c(C(=O)OC)c(C)oc3c3ccccc23)cc1	4.7	4.3
1.1	3.48				C/C(=N\Nc1ncnc2sc3c(c12)CCCC3)c1ccccn1	7.59	6.9
0.745	1.94	> 1000			O=C(NNc1ncnc2sc3c(c12)CCC3)c1ccccn1	6.61	8.9
0.681	2.14	> 1000			O=C(NNc1ncnc2sc3ccccc3c12)c1cc(O)ccc1O	46.5	68.3
0.461	1.01				O=C(NNc1ncnc2sc3ccccc3c12)c1ccccn1	1.54	3.3
0.415	0.858				C/C(=N\Nc1ncnc2sc3ccccc3c12)c1cnccn1	1.99	6.4
0.384	< 1.28				C/C(=N/Nc1ncnc2sc(C)c(C)c12)c1ccccc1O	93.6	244
0.17					C/C(=N/Nc1ncnc2sc(Cl)c(C)c12)c1ccccc1O	> 9.01	> 56.1
0.17	0.679	> 1000			O=C(NNc1ncnc2sc3c(c12)CCCC3)c1nc2ccccc2[nH]1	3.14	18.5
0.088	0.286	> 1000			Cc1c(Cl)sc2ncnc(NNC(=O)c3ccccn3)c12	> 9.38	> 106
0.077	0.32				Cc1nc(NNC(=O)c2ccccn2)c2c3c(sc2n1)CCCC3	> 2.95	> 38.1
